# Results from different studies.
# Compare with care: the assays were run in different laboratories.
# ALOX5: Polyunsaturated fatty acid 5-lipoxygenase (ALOX5, Homo sapiens, UniProt P09917)
# HDAC8: Histone deacetylase 8 (HDAC8, Homo sapiens, UniProt Q9BY41)
# HTR1D: 5-hydroxytryptamine receptor 1D (HTR1D, Homo sapiens, UniProt P28221)
target,test,system,setting,inhibition [%],SMILES
"Substance-K receptor (TACR2, Homo sapiens, UniProt P21452)",cell-free assay,,10 µM,31.5,Oc1cccc(Nc2nc(-c3ccc(F)cc3F)cs2)c1
"Adenosine receptor A3 (Mus musculus, UniProt Q61618)","ligand displacement, radioligand",,"10 µM, cell membranes",32,CCOC(=O)C1=C(C)NC(c2ccccc2)=C(C(=O)OCc2ccccc2)C1C#Cc1ccccc1 (stereo not drawn)
ALOX5,"enzyme activity, inhibitor, fluorescence",,1 mM,> 70,O=c1occcc1O
HDAC8,"enzyme activity, inhibitor",,10 µM,41.2,CC(=O)OC1c2c(ccc3ccc(=O)oc23)OC(C)(C)C1OC(=O)C(C)(O)C(C)O (stereo not drawn)
ALOX5,"enzyme activity, inhibitor, fluorescence",,1 mM,> 70,Cc1occc(=S)c1O
"Mu-type opioid receptor (OPRM1, Homo sapiens, UniProt P35372)",ligand displacement,,10 µM,6,O=C(c1ccc(F)cc1)N(Cc1ccccc1)C1CCCCC1
HDAC8,"enzyme activity, inhibitor",,10 µM,58.2,O=C(/C=C/c1ccc(O)c(O)c1)O[C@@H]1C[C@](O)(C(=O)O)C[C@@H](O)[C@H]1O
HTR1D,cell-free assay,,10 µM,-20.3,CCCNc1nc2ccccc2n1Cc1ccc(Cl)cc1
"Glutathione hydrolase 1 proenzyme (Homo sapiens, UniProt P19440)","enzyme activity in cells, inhibitor",NIH3T3,100 µM,59,COc1ccc(Cc2nnc(NS(=O)(=O)c3cccc4ccccc34)s2)cc1
HDAC8,"enzyme activity, inhibitor",,10 µM,14.8,O=c1c(O[C@@H]2O[C@H](CO)[C@@H](O)[C@H](O)[C@H]2O)c(-c2ccc(O)cc2)oc2cc(O)cc(O)c12
"Mitogen-activated protein kinase kinase kinase 4 (MAP3K4, Homo sapiens, UniProt Q9Y6R4)","target engagement in cells, inhibitor, chemoproteomics",A-375,50 nM,-20.3,CCN1CCN(Cc2ccc(NC(=O)c3ccc(C)c(Oc4ccnc5[nH]ccc45)c3)cc2C(F)(F)F)CC1
HDAC8,"enzyme activity, inhibitor",,10 µM,60.5,COC(=O)[C@]1(O)C[C@@H](O)[C@@H](O)[C@H](OC(=O)/C=C/c2ccc(O)c(O)c2)C1
ALOX5,"enzyme activity, inhibitor, fluorescence",,1 mM,> 70,CCn1ccc(=S)c(O)c1C
HDAC8,"enzyme activity, inhibitor",,10 µM,67.2,O=c1cc(-c2ccc(O)c(O)c2)oc2cc(O)cc(O)c12
HTR1D,"ligand displacement, radioligand",,10 µM,< 50,COc1cc2c3c(c1OC)-c1cc4c(cc1CC3N(C)CC2c1ccccc1)OCO4 (stereo not drawn)
